Assay outcomes: PubChem BioAssay, SRMLSC
Only a selection was taken, and hits are over-represented in it overall.
Fibroblast inh = antiproliferative effect on LL 47 fibroblasts – human, LL 47 cells, CellTiter-Glo luminescence, primary screen | LL 47 human lung fibroblast viability, ATP luminescence; active compounds read low | viability, % at 10 µM | hit rate 1.1% among 85,000 | AID 719, 2007;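 active means viability at or below 50% in the single dose screen; inactive means viability above 50%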;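 further: compound exposure lasted 72 h before the ATP readout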
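Material: Human LL 47 lung fibroblast cells | Input: 1,150 cells/well | Buffer or medium: IMEM plus 15% FBS | Compound dosing: 0.1% DMSO in all compound wells | Times: Overnight cell rest, 72 h compound treatment at 37 °C | Signal: CellTiter-Glo luminescence measuring cellular ATP | Measure: % viability versus median cells-only luminescence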
H69AR inhibit = proliferation blockers of H69AR lung cancer cells, primary screen, cell-based, human, 86K library. H69AR lung tumor viability, ATP luminescence, 72 h; active compounds read low. viability, % at 10 µM. hit rate 6% among 85,000. AID 598, 2007;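 active means viability at or below 40%; inactive means viability above 40%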;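 further: multidrug resistant small cell line overexpressing MRP-1 efflux transporter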
HUVEC prolif 384 = inhibitors of HUVEC proliferation, primary screen, cell-based, 384-well | hit rate 1.1% among 86,000 | AID 648, 2007 | viability, % at 10 µM (by protocol) | CellTiter-Glo luminescence, 72 h; active compounds read low;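 active means viability at or below 30%; inactive means viability above 30%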
HCT116 PTEN-null = growth suppression of PTEN-null HCT116, primary screen, cell-based, CellTiter-Glo; HCT116 PTEN-null viability, 60 h; active compounds read low; viability, % at 10 µM; hit rate 1.2% among 140,000;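 active means viability at or below a set limit, 4 SD under the median of all tested compounds, cut at about 3.7% in these data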;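 further: PTEN knockout HCT116 line with beta catenin targeted HCT116 as companion control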
bCat KO growth = primary screen for growth suppressors in beta-catenin knockout HCT116 cells (colon tumor, human); HCT116 beta-catenin knockout viability, CellTiter-Glo, 60 h; active compounds read low; viability, % at 10 µM; hit rate 1.5% among 140,000;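 active means viability at or under a set limit, the compound median less 4 SD, cut at about 6% in these data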
Each line names hits and unclear results; the compound was inactive in the other large screens.

CCN(C(=O)COc1ccc(C)nc1[N+](=O)[O-])C1CCS(=O)(=O)C1 (centres undefined)	none (no result: Fibroblast inh, H69AR inhibit, HUVEC prolif 384)
CCOC(=O)C1Cc2cc3c(cc2C1=O)CC(C(=O)OCC)C3=O (centres undefined)	H69AR inhibit 20
CCN(CC)CCN1C(=O)c2oc3ccccc3c(=O)c2C1c1ccccc1 (centres undefined)	none (no result: H69AR inhibit)
COc1ccc(CC(=O)Nc2ccc(-c3noc(-c4cc(OC)c(OC)c(OC)c4)n3)cc2)cc1	H69AR inhibit 21
COc1ccc(C(=O)N2CCN(c3cccc(Cl)c3)CC2)c(OC)c1	H69AR inhibit 15
CCOC(=O)C(C(=O)Nc1ccccc1)C1CCCCC1 (centres undefined)	none
COc1ccccc1-c1nnc2sc(-c3ccc(N(C)C)cc3)nn12	none (no result: Fibroblast inh, H69AR inhibit, HUVEC prolif 384)
CCN(CC)S(=O)(=O)c1ccc2oc(C(=O)NC(C)C)c(C)c2c1	H69AR inhibit 29
CCCCn1c(SCc2nc3ccccc3s2)nc2cc(S(N)(=O)=O)ccc21	H69AR inhibit 15.6
Cc1nc(NCc2ccc3c(c2)OCO3)c2nnn(Cc3ccccc3)c2n1	Fibroblast inh 47
CC(CN1CCOCC1)C(=O)c1ccccc1 (centres undefined)	none
COc1ccc(C(=O)/C=C/c2ccc(OC)c(CN3CCOCC3)c2)cc1	none (no result: Fibroblast inh, H69AR inhibit, HUVEC prolif 384)
CCc1cccc(C)c1NC(=S)NCc1cccn1C	none (no result: Fibroblast inh, H69AR inhibit, HUVEC prolif 384)
c1cncc(-c2nc(-c3cccs3)cs2)c1	none
CCOc1ccc2ccccc2c1C(=O)N1CCN(c2ccccc2)CC1	H69AR inhibit 15
CC(C)CCNC(=O)C(c1ccco1)N(C(=O)Cn1nnc2ccccc21)c1ccc2c(c1)OCO2 (centres undefined)	HCT116 PTEN-null 3.3, bCat KO growth 3.1
COC(=O)C1=C(Cn2cnc3ccccc32)NC(=O)NC1c1cc(C)ccc1C (centres undefined)	none
CC(C)c1ccc(C(=O)CSc2n[nH]c(-c3ccncc3)n2)cc1	H69AR inhibit 31
CSCCC(NC(=O)c1cccc(C)c1)C(=O)OCC(=O)NC(=O)c1cccn1C (centres undefined)	none (no result: Fibroblast inh, H69AR inhibit, HUVEC prolif 384)
COC(=O)c1cc(COc2ccc3c(c2)oc(=O)c2ccccc23)c(C)o1	H69AR inhibit 20, HUVEC prolif 384 25
O=S(=O)(Nc1cccc2ncccc12)c1cccs1	HCT116 PTEN-null 1.5, bCat KO growth 1.7 (no result: Fibroblast inh, H69AR inhibit, HUVEC prolif 384)
COc1ccc2cc(C(=O)N/N=C/c3sc4ccccc4c3O)ccc2c1	bCat KO growth 3.1 (no result: Fibroblast inh, H69AR inhibit, HUVEC prolif 384)
CCN(CC1COc2ccccc2O1)S(=O)(=O)c1ccc(C)cc1 (centres undefined)	none (no result: Fibroblast inh, H69AR inhibit, HUVEC prolif 384)
CS(=O)(=O)N(CC(O)Cn1c2ccccc2c2ccccc21)c1ccccc1 (centres undefined)	H69AR inhibit 30
O=C(CN1CCCN(S(=O)(=O)c2ccc(Br)cc2)CC1)Nc1ccc2cn[nH]c2c1	H69AR inhibit 2.1 (no result: HCT116 PTEN-null, bCat KO growth)
O=C(NCc1ccccn1)c1ccc(COc2ccc(Cl)cc2)o1	bCat KO growth 4.3
CCOc1ccccc1C(=O)N1CCN(c2cccc(Cl)c2)CC1	H69AR inhibit 31
COn1c(C)c(C(C)=O)c2c3no[n+]([O-])c3ccc21	none (no result: Fibroblast inh, H69AR inhibit, HUVEC prolif 384)
CCCCc1ccc(Nc2nc(CCC)cc(=O)[nH]2)cc1	HUVEC prolif 384 2.5
CC1(C)Cc2c(sc3nc(-c4cccs4)n(N)c(=O)c23)CO1	H69AR inhibit 35
C=CCn1c(N)c(C(=O)OC(C)(C)C)c2nc3ccccc3nc21	H69AR inhibit 30
COc1cccc(/C=N/NC(=O)C(=O)Nc2ccccc2OC(F)(F)C(F)F)c1O	none (no result: Fibroblast inh, H69AR inhibit, HUVEC prolif 384)
CC(C)n1c(O)c(N=NC(=O)c2ccccc2NS(=O)(=O)c2cccs2)c2ccccc21	none (no result: Fibroblast inh, H69AR inhibit, HUVEC prolif 384)
Cn1c(=O)c2c(ncn2CC(O)CO)n(C)c1=O (centres undefined)	none
COC(=O)/C(=C(/F)Sc1cc(C)c(O)c(C)c1)C(F)(F)F	Fibroblast inh 9.3, H69AR inhibit 2.7, HUVEC prolif 384 23
Cc1ccc(C(=O)C(c2ccccc2)N2Cc3ccccc3C2=N)cc1 (centres undefined)	none (no result: Fibroblast inh, H69AR inhibit, HUVEC prolif 384)
CCN(CC)S(=O)(=O)c1cccc(C(=O)Nc2cc(C)cc(C)c2)c1	H69AR inhibit 32
CN(C)c1ccc(-c2nn3c(-c4ccc(Cl)cc4Cl)nnc3s2)cc1	H69AR inhibit 14
N#Cc1cc(C(=O)c2cc(Br)ccc2O)cn(C2CCCCC2)c1=O	H69AR inhibit 13
